From ChEMBL document CHEMBL2429784, “Withanolide-based steroids from the cultured soft coral Sinularia brassica” (2013)

Legend:
Type in all cases: functional
Settings in all cases: read-out: ED50 (the source's name)
HT-29 = test: Cytotoxicity against human HT-29 cells by Alamar blue assay
Method in brief: (§1)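 Cell lines from ATCC. Growth inhibition measured by Alamar Blue read-out. ED50 reported as mean ± SEM of triplicate determinations; inactivity cutoff set at ED50 > 10 μM. 5-Fluorouracil run as positive control.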

MOLT-4 = test: Cytotoxicity against human MOLT4 cells by Alamar blue assay; method in brief: as §1
P388 = test: Cytotoxicity against mouse P388 cells by Alamar blue assay; method in brief: as §1
K562 = test: Cytotoxicity against human K562 cells by Alamar blue assay; method in brief: as §1

Row | Compound | EC50 (HT-29) [µM] | EC50 (MOLT-4) [µM] | EC50 (P388) [µM] | EC50 (K562) [µM]
1 | C[C@@H]1[C@H]([C@H]2OC(=O)[C@H](C)[C@H]2C)O[C@H]2C[C@H]3[C@@H]4CCC5=CC(=O)C=C[C@]5(C)[C@H]4CC[C@]3(C)[C@@H]12 | 4.8 | 4.8 | 9.1 | –
2 | O=c1[nH]cc(F)c(=O)[nH]1 [FLUOROURACIL] | 7.7 | 7.7 | 6.2 | 21
3 | C[C@H]1[C@H]2[C@H](C[C@H]3[C@@H]4CCC5=CC(=O)C=C[C@]5(C)[C@H]4CC[C@]23C)O[C@@]2(OC(=O)[C@@H](C)[C@H]2C)[C@H]1O | 7.5 | 9.9 | – | –
4 | C[C@@H]1[C@H]([C@H]2OC(=O)[C@@H](C)[C@H]2C)O[C@H]2C[C@H]3[C@@H]4CCC5=CC(=O)C=C[C@]5(C)[C@H]4CC[C@]3(C)[C@@H]12 | – | – | – | 8.7
